# Activity calls are given as the source filed them. No cut-off for these calls is given here.
# What was measured:
# [1] = tested on: Mus musculus; test: Antidepressant activity in kunming mouse assessed as increase in 5-HT level in frontal cortex at 160 mg/kg, po measured after 14 days by HPLC-ECD analysis; format: functional, organism-based; conditions: time 14.0 day
# Method in brief: (§1)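 Male Kunming mice dosed orally with vehicle or 160 mg kg−1 for 14 days, then killed by cervical dislocation. Brain regions dissected on ice, homogenized in 0.2 M perchloric acid with 0.1 mM EDTA and spun at 4 °C for 20 min. Supernatant analysed by HPLC-ECD at +0.50 V, mobile phase pH 3.0. Amounts given in ng g−1 as mean ± SEM, n = 12.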
# [2] = tested on: Mus musculus; test: Antidepressant activity in kunming mouse assessed as decrease in DOPAC level in thalamus at 160 mg/kg, po measured after 14 days by HPLC-ECD analysis; format: functional, organism-based; conditions: time 14.0 day; method in brief: as §1
# [3] = tested on: Mus musculus; test: Antidepressant activity in kunming mouse assessed as increase in dopamine level in hypothalamus at 160 mg/kg, po measured after 14 days by HPLC-ECD analysis; format: functional, organism-based; conditions: time 14.0 day; method in brief: as §1
# [4] = tested on: Mus musculus; test: Antidepressant activity in Kunming mouse assessed as decrease in immobility time at 80 mg/kg, po administered two times at 1 hrs and 24 hrs and measured at last 4 mins of 6 mins test by forced swim test relative to fluoxetine; format: functional; parameters: scale not given: the % may be the effect or the level left; conditions: time 1444 min, 24.07 h
# Method in brief: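 Male Kunming mice, 15–18 g, housed six per cage at 22 ± 1 °C on a 12 h light/dark cycle. Oral dosing 24 h and 1 h before the test. Each mouse placed in a cylinder (25 cm high, 15 cm diameter) holding 10 cm of water at 25 ± 1 °C and made to swim 6 min; immobility over the last 4 min scored by video tracking.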
# [5] = tested on: Mus musculus; test: Antidepressant activity in kunming mouse assessed as increase in 5-HT level in hippocampus at 160 mg/kg, po measured after 14 days by HPLC-ECD analysis; format: functional, organism-based; conditions: time 14.0 day; method in brief: as §1
# [6] = tested on: HEK293T; test: (§2) Agonist activity at human MT1 N162A mutant receptor transfected in HEK293T cells co-transfected with tet-inducible luciferase reporter plasmid, pCDNA3.1(+)-CMV-betaArrestin2-tev plasmid and TANGO plasmid assessed as shift in concentration response curve incubated for 24 hrs by TANGO-GPCR assay based luminescence plate reader analysis relative to agomelatine; format: cell-based; conditions: filed as agonist
# Method in brief: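 293T cells transiently transfected with tet-inducible luciferase reporter, pCDNA3.1(+)-CMV-bArrestin2-tev and TANGO receptor plasmids (wild-type or point mutant). Next day plated at 20 000 cells/well on poly-L-lysine; drug added day 3. Day 4, Bright-Glo added, 20 min, then luminescence read. Concentration–response curves fitted; data mean ± SD.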
# [7] = Cmax in Kunming mouse at 80 mg/kg, po administered as single dose and measured upto 24 hrs; format: ADME, organism-based; parameters: time < 24 hrs, dose 80 mg/kg, route po; conditions: in vivo
# [8] = tested on: Mus musculus; test: Antidepressant activity in kunming mouse assessed as decrease in DOPAC level in hypothalamus at 160 mg/kg, po measured after 14 days by HPLC-ECD analysis; format: functional, organism-based; conditions: time 14.0 day; method in brief: as §1
# [9] = biological target: T1, Melatonin receptor type 1B (Homo sapiens, UniProt P49286); test: as §2, with “MT2” for “MT1 N162A mutant”, “relative luminescence unit” for “shift in concentration response curve”, “analysis” for “analysis relative to agomelatine”; format: functional, cell-based
# T1 sequence (P49286 whole entry): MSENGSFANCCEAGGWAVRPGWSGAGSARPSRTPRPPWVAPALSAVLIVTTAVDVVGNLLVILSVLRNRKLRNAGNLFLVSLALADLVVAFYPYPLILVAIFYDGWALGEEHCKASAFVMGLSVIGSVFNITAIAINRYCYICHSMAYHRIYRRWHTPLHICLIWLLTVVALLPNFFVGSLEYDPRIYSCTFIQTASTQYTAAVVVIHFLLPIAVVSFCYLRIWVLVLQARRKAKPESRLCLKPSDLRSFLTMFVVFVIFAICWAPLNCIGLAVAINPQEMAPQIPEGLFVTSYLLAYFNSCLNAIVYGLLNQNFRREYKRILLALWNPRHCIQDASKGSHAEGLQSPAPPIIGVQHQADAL
# [10] = Subacute toxicity in Kunming mouse assessed as effect on kidney structure at 240 mg/kg, po administered for 14 days; format: organism-based; conditions: in vivo, 336 h, time 14 day
# Method in brief: (§3)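 Subacute oral study following OECD 425. Animals randomised into two groups of six. Vehicle control received 0.5% CMC-Na orally for 14 consecutive days; the treated group received 240 mg kg−1 body weight orally for 14 consecutive days.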
# [11] = tested on: Mus musculus; test: Antidepressant activity in kunming mouse assessed as decrease in 5-HIAA level in hippocampus at 160 mg/kg, po measured after 14 days by HPLC-ECD analysis; format: functional, organism-based; conditions: time 14.0 day; method in brief: as §1
# [12] = tested on: Mus musculus; test: Antidepressant activity in kunming mouse assessed as increase in dopamine level in thalamus at 160 mg/kg, po measured after 14 days by HPLC-ECD analysis; format: functional, organism-based; conditions: time 14.0 day; method in brief: as §1
# [13] = Half-life in Kunming mouse at 80 mg/kg, po administered as single dose and measured upto 24 hrs; format: ADME, organism-based; conditions: in vivo
# [14] = Tmax in Kunming mouse at 80 mg/kg, po administered as single dose and measured upto 24 hrs; format: ADME, organism-based; conditions: in vivo
# [15] = tested on: Mus musculus; test: Antidepressant activity in kunming mouse assessed as increase in dopamine level in striatum at 160 mg/kg, po measured after 14 days by HPLC-ECD analysis; format: functional, organism-based; conditions: time 14.0 day; method in brief: as §1
# [16] = tested on: Mus musculus; test: Antidepressant activity in kunming mouse assessed as decrease in 5-HIAA level in thalamus at 160 mg/kg, po measured after 14 days by HPLC-ECD analysis; format: functional, organism-based; conditions: time 14.0 day; method in brief: as §1
# [17] = tested on: Mus musculus; test: Antidepressant activity in Kunming mouse assessed as decrease in immobility time at 40 mg/kg, po and measured after 14 days by forced swim test relative to control; format: functional; parameters: scale not given: the % may be the effect or the level left; conditions: time 14 day
# Method in brief: (§4)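 Male Kunming mice, 15–18 g, given the test compound orally for 14 days. Forced swim then done in a cylinder 25 cm high and 15 cm in diameter, water 10 cm deep at 25 ± 1 °C. Swim lasted 6 min and immobility over the final 4 min was video-scored against the vehicle group.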
# [18] = tested on: Mus musculus; test: Antidepressant activity in kunming mouse assessed as increase in dopamine level in frontal cortex at 160 mg/kg, po measured after 14 days by HPLC-ECD analysis; format: functional, organism-based; conditions: time 14.0 day; method in brief: as §1
# [19] = Subacute toxicity in Kunming mouse assessed as animal death at 240 mg/kg, po administered for 14 days; format: organism-based; conditions: in vivo, 336 h, time 14 day; method in brief: as §3
# [20] = tested on: Mus musculus; test: Antidepressant activity in kunming mouse assessed as decrease in 5-HIAA level in hypothalamus at 160 mg/kg, po measured after 14 days by HPLC-ECD analysis; format: functional, organism-based; conditions: time 14.0 day; method in brief: as §1
# [21] = Subacute toxicity in Kunming mouse assessed as effect on liver structure at 240 mg/kg, po administered for 14 days; format: organism-based; conditions: in vivo, 336 h, time 14 day; method in brief: as §3
# [22] = tested on: Mus musculus; test: Antidepressant activity in kunming mouse assessed as decrease in DOPAC level in frontal cortex at 160 mg/kg, po measured after 14 days by HPLC-ECD analysis; format: functional, organism-based; conditions: time 14.0 day; method in brief: as §1
# [23] = tested on: Mus musculus; test: Antidepressant activity in Kunming mouse assessed as decrease in immobility time at 80 mg/kg, po and measured after 14 days by forced swim test relative to control; format: functional; parameters: scale not given: the % may be the effect or the level left; conditions: time 14 day; method in brief: as §4
smiles,measurement,setting,value
COc1cc2c(CN3CCN(C)CC3)coc2cc1C,Activity,[1],Active
same,Activity,[2],Active
same,Activity,[3],Active
same,Activity,[4],26%
same,Activity,[5],Active
same,Activity,[6],Active
same,Cmax,[7],1340 ng/mL
same,Activity,[8],Active
same,EC50,[9],299 µM
same,Activity,[10],Non-Toxic
same,Activity,[11],Active
same,Activity,[12],Active
same,half-life,[13],5.47 h
same,Tmax,[14],4.98 min
same,Activity,[15],Active
same,Activity,[16],Active
same,Activity,[17],26%
same,Activity,[18],Active
same,Activity,[19],Non-Toxic
same,Activity,[20],Active
same,Activity,[21],Non-Toxic
same,Activity,[22],Active
same,Activity,[23],26%

# Reference: ChEMBL document CHEMBL5108087, “Synthesis and biological evaluation of paeoveitol D derivatives as new melatonin receptor agonists with antidepressant activities” (RSC Med Chem, 2022)
